In ChEMBL document CHEMBL1125917, “Synthesis of halogen-substituted 1,5-benzothiazepine derivatives and their vasodilating and hypotensive activities” (1991):

What was measured:
Canis familiaris [1] = species on record: Canis familiaris; experiment: Antihypertensive activity expressed as the ratio of the potency evaluated by increased vertebral blood flow (VBF) to that of diltiazem.; type: functional, Canis lupus familiaris
How it was run: (§1)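 Anesthetized dogs; compounds given intraarterially. Vertebral blood flow recorded, and a dose-response curve built from peak responses. Potency given as ratio to diltiazem, calculated from the dose-response curves. Half duration is the time, in minutes, that blood flow stays at one-half of the maximum change.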

Canis familiaris [2] = experiment: Antihypertensive activity by the increase in the vertebral blood flow in anesthetized dogs expressed as duration of half of the maximum change in blood flow.; type: functional, Canis lupus familiaris; how it was run: as §1
Cavia porcellus = species on record: Cavia porcellus; experiment: Increase in the coronary blood flow (CBF) was determined in isolated guinea pig heart at a dose of 100 ug/heart; type: functional
How it was run: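 Hartley guinea pig hearts perfused by the Langendorff method with modified Locke-Ringer solution containing defibrinated rabbit blood, at 40 cm H2O and 29 ± 1 °C. Compounds in saline injected into the aortic cannula at 3, 10, 30 or 100 μg/heart. Coronary flow measured by drop counter; graded by the lowest dose giving an increase of at least 0.5 mL/min.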

Rattus norvegicus [3] = experiment: Change in blood pressure in spontaneously hypertensive rats 1 hr following 30 mg/kg p.o.; type: functional; details: route oral
How it was run: (§2)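 Male spontaneously hypertensive rats, fasted 20 h. Compounds dissolved in deionized water and given orally (30 mg/kg; some at 100 mg/kg). Blood pressure measured by tail-cuff in conscious animals. Change (mmHg) taken from the predosing value at 1 and 4 h, or 1 and 5 h, after dosing. N = 3-6.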

Rattus norvegicus [4] = experiment: Hypotensive activity in SHR (spontaneously hypertensive rats) expressed as change in blood pressure(mmHg) after 4 hr dosing at a concentration of 30 mg/kg; type: functional; how it was run: as §2

| SMILES | Potency ratio (Canis familiaris [1]) | Half duration (Canis familiaris [2]) | Increase in CBF (Cavia porcellus) | Change in blood pressure (Rattus norvegicus [3]) | Change in blood pressure (Rattus norvegicus [4]) | Change in blood pressure (Rattus norvegicus [3]; 30 mg/kg) | Change in blood pressure (Rattus norvegicus [4]; 30 mg/kg) |
| --- | --- | --- | --- | --- | --- | --- | --- |
| Cc1ccc(C2Sc3cc(Cl)ccc3N(CCN(C)C)C(=O)C2OC(=O)c2ccc(Cl)cc2[N+](=O)[O-])cc1 (centres undefined) | 0.02 | 140 min |  |  |  |  |  |
| COc1ccc(C2Sc3cc(Cl)ccc3N(CCN(C)C)C(=O)C2OC(=O)c2ccc(C)cc2)cc1 (centres undefined) | 0.33 | 140 min |  |  |  |  |  |
| Cc1ccc(C2Sc3cc(Cl)ccc3N(CCN(C)C)C(=O)C2O)cc1 (centres undefined) | 0.52 | 31 min |  |  |  |  |  |
| CCOC(=O)OC1C(=O)N(CCN(C)C)c2ccc(F)cc2SC1c1ccc(OC)cc1 (centres undefined) | 0.16 | 33 min | >0.5 mL/min |  |  |  |  |
| COc1ccc(C2Sc3cc(F)ccc3N(CCN(C)C)C(=O)C2OC(=O)c2ccc(C)cc2)cc1 (centres undefined) | 0.26 | 62 min |  |  |  |  |  |
| CCCN(C)CCN1C(=O)C(O)C(c2ccc(OC)cc2)Sc2cc(Cl)ccc21 (centres undefined) | 0.24 | 35 min | >0.5 mL/min | -20 delta mmHg | -27.3 delta mmHg |  |  |
| C#CCN(C)CCN1C(=O)C(O)C(c2ccc(OC)cc2)Sc2cc(Cl)ccc21 (centres undefined) | 0.06 | 28 min |  |  |  |  |  |
| COc1ccc(C2Sc3cc(Cl)ccc3N(CCN(C)C)C(=O)C2OC(=O)c2ccc([N+](=O)[O-])cc2)cc1 (centres undefined) | 0.05 | 75 min | >0.5 mL/min |  |  |  |  |
| Cc1ccc(C2Sc3cc(Cl)ccc3N(CCN(C)C)C(=O)C2OC(=O)c2ccc([N+](=O)[O-])cc2)cc1 (centres undefined) | 0.08 | 84 min |  |  |  |  |  |
| Cc1ccc(C2Sc3cc(Cl)ccc3N(CCN(C)C)C(=O)C2OC(=O)c2ccc([N+](=O)[O-])cc2Cl)cc1 (centres undefined) | 0.05 | 156 min |  |  |  |  |  |
| CCN(C)CCN1C(=O)C(O)C(c2ccc(OC)cc2)Sc2cc(Cl)ccc21 (centres undefined) | 0.28 | 38 min | >0.5 mL/min | -21.3 delta mmHg | -39.3 delta mmHg |  |  |
| CC(=O)OC1C(=O)N(CCN(C)C)c2ccc(Cl)cc2SC1c1ccc(C)cc1 (centres undefined) | 0.37 | 61 min |  |  |  |  |  |
| CCN(CC)CCN1C(=O)C(OC(C)=O)C(c2ccc(OC)cc2)Sc2cc(Cl)ccc21 (centres undefined) | 0.55 | 48 min | >0.5 mL/min |  |  |  |  |
| COc1ccc(C2Sc3cc(F)ccc3N(CCN(C)C)C(=O)C2O)cc1.Cl (centres undefined) | 0.37 | 40 min | >0.5 mL/min |  |  |  |  |
| COc1ccc(C2Sc3c(ccc(Cl)c3Cl)N(CCN(C)C)C(=O)C2OC(C)=O)cc1.Cl (centres undefined) | 0.35 | 156 min | >0.5 mL/min |  |  |  |  |
| COc1ccc(C2Sc3cc(F)ccc3N(CCN(C)C)C(=O)C2OC(C)=O)cc1.Cl (centres undefined) | 0.37 | 71 min | >0.5 mL/min | -64 delta mmHg | -50 delta mmHg |  |  |
| COc1ccc(C2Sc3cc(Cl)ccc3N(CCN(C)C)C(=O)C2O)cc1.Cl (centres undefined) | 0.76 | 39 min | >0.5 mL/min |  |  |  |  |
| COc1ccc(C2Sc3cc(Cl)c(Cl)cc3N(CCN(C)C)C(=O)C2O)cc1.Cl (centres undefined) | 0.29 | 36 min | >0.5 mL/min |  |  |  |  |

| SMILES | Potency ratio (Canis familiaris [1]) | Half duration (Canis familiaris [2]) | Increase in CBF (Cavia porcellus) | Change in blood pressure (Rattus norvegicus [3]) | Change in blood pressure (Rattus norvegicus [4]) | Change in blood pressure (Rattus norvegicus [3]; 30 mg/kg) | Change in blood pressure (Rattus norvegicus [4]; 30 mg/kg) |
| --- | --- | --- | --- | --- | --- | --- | --- |
| COc1ccc(C2Sc3cccc(Cl)c3N(CCN(C)C)C(=O)C2OC(C)=O)cc1.Cl (centres undefined) | 0.62 | 53 min | >0.5 mL/min | -22 delta mmHg | -13.7 delta mmHg |  |  |
| COc1ccc(C2Sc3c(F)cccc3N(CCN(C)C)C(=O)C2O)cc1.Cl (centres undefined) | 0.14 | 33 min | >0.5 mL/min |  |  |  |  |
| COc1ccc(C2Sc3c(F)cccc3N(CCN(C)C)C(=O)C2OC(C)=O)cc1.Cl (centres undefined) | 0.34 | 43 min | >0.5 mL/min | -39 delta mmHg | -60.3 delta mmHg |  |  |
| CCN(C)CCN1C(=O)C(OC)C(c2ccc(OC)cc2)Sc2cc(Cl)ccc21 (single isomer, unassigned; (+)) | 0.5 | 41 min |  |  |  |  |  |
| CCCC(=O)OC1C(=O)N(CCN(C)C)c2ccc(Cl)cc2SC1c1ccc(OC)cc1 (single isomer, unassigned; (+)) | 0.8 | 41 min |  | -30 delta mmHg | -28 delta mmHg |  |  |
| COc1ccc(C2Sc3ccc(Cl)cc3N(CCN(C)C)C(=O)C2O)cc1 (single isomer, unassigned; (+)) | 0.17 | 24 min | <0.5 mL/min |  |  |  |  |
| CCN(CC)CCN1C(=O)C(O)C(c2ccc(OC)cc2)Sc2cc(Cl)ccc21 (single isomer, unassigned; (+)) | 0.32 | 31 min | >0.5 mL/min |  |  |  |  |
| CCCCC(=O)OC1C(=O)N(CCN(C)C)c2ccc(Cl)cc2SC1c1ccc(OC)cc1 (single isomer, unassigned; (+)) | 0.67 | 42 min |  | -46 delta mmHg | -39 delta mmHg |  |  |
| COc1ccc(C2Sc3cc(Cl)ccc3N(CCN(C)C)C(=O)C2OC(=O)c2ccc([N+](=O)[O-])cc2Cl)cc1 (single isomer, unassigned; (+)) | 0.08 | 118 min | >0.5 mL/min |  |  |  |  |
| C=CCN(C)CCN1C(=O)C(O)C(c2ccc(OC)cc2)Sc2cc(Cl)ccc21 (single isomer, unassigned; (+)) | 0.23 | 34 min |  |  |  |  |  |
| COc1ccc(C2Sc3ccc(Cl)cc3N(CCN(C)C)C(=O)C2OC(C)=O)cc1.Cl (single isomer, unassigned; (+)) | 0.93 | 29 min | >0.5 mL/min |  |  |  |  |
| COc1ccc(C2Sc3cc(Cl)ccc3N(CCN(C)C)C(=O)C2OC(C)=O)cc1.Cl (single isomer, unassigned; (+)) | 1.7 |  |  |  |  | -86 delta mmHg | -68 delta mmHg |
| COc1ccc(C2Sc3c(Cl)cccc3N(CCN(C)C)C(=O)C2OC(C)=O)cc1.Cl (single isomer, unassigned; (+)) | 0.83 | 74 min |  | -73.7 delta mmHg | -54.3 delta mmHg |  |  |
| COc1ccc(C2Sc3c(Cl)cccc3N(CCN(C)C)C(=O)C2O)cc1 (single isomer, unassigned; (-)) | 0.02 | 21 min | <0.5 mL/min |  |  |  |  |
| COc1ccc(C2Sc3c(Cl)cccc3N(CCN(C)C)C(=O)C2OC(C)=O)cc1.Cl (single isomer, unassigned; (-)) | 0.06 | 22 min | <0.5 mL/min |  |  |  |  |
| CCN(C)CCN1C(=O)C(OC(C)=O)C(c2ccc(OC)cc2)Sc2cc(Cl)ccc21 (stereo in doubt; 2o) | 0.74 | 60 min |  |  |  |  |  |
| COc1ccc(C2Sc3cc(Cl)ccc3N(CCN(C)C)C(=O)C2OC(C)=O)cc1.Cl (stereo in doubt; 2w) | 0.01 | 31 min |  |  |  |  |  |
| COc1ccc(C2Sc3ccc(Cl)cc3N(CCN(C)C)C(=O)C2OC(C)=O)cc1.Cl (stereo in doubt; (-)-2ll) | 0.03 | 12 min | <0.5 mL/min |  |  |  |  |
